Consider 14 molecules from ChEMBL document CHEMBL1147889, “Synthesis of 6- and 9-alkylaminomethyl furoflavones as gastroprotective agents” (2007).

Molecules are shown by their SMILES.

Format in all cases: functional, Stomach
Assay [1] is filed under the species Rattus norvegicus. Description: Preventive index against ethnol-induced gastric ulcer rat in treated group to control group. The gist of the method:
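Preventive index = percentage inhibition of gastric mucosal damage: PI = 100 − (ulcer index of treated group / ulcer index of control group × 100). Ulcer index is the summed caliper-measured lesion lengths, taken 1 h after oral 1 ml 70% ethanol in 36 h fasted rats dosed 1 h before ethanol. Compared by one-way ANOVA.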

The test system of assay [2] is Rattus norvegicus. Description: Gastroprotective activity against ethanol-induced gastric ulcer in fasted rat accessed as number of ulcer at 20 mg/kg, ip. The note with it: route intraperitoneal. The essentials: (§1)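 Rats housed singly, fasted 36 h; test drug given, then 1 h later ulcer induced by oral 1 ml 70% ethanol in distilled water. Killed by cervical dislocation 1 h after ethanol; stomach opened along greater curvature, saline-rinsed, pinned flat. Ulcers counted; each lesion length measured by Vernier caliper, summed as ulcer index. Mean, SD, SE; one-way ANOVA then LSD pairwise test.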

Assay [3] relates to Rattus norvegicus. Description: Gastroprotective activity against ethanol-induced gastric ulcer in fasted rat accessed as gastric ulcer index at 20 mg/kg, ip. The note with it: route intraperitoneal. The gist of the method: as §1

For the molecule `COc1c2ccoc2cc2oc(-c3ccc(Cl)cc3)cc(=O)c12`, in the assay listed under Rattus norvegicus [1], the Preventive_index is 34.5. For the same molecule, the Activity in the assay on Rattus norvegicus [2] is recorded as 25.5; in the assay on Rattus norvegicus [3], 33.2 mm.
With `COc1c2occc2c(OC)c2c(=O)c(CN3CCN(C)CC3)c(-c3cccnc3)oc12`, the Preventive_index in the assay listed under Rattus norvegicus [1] was 44.4. For the same molecule, the Activity is given as 18.8 with Rattus norvegicus [2] and 28.2 mm with Rattus norvegicus [3].
Consider `COc1c2ccoc2cc2oc(-c3ccccc3)c(CN3CCOCC3)c(=O)c12`, for which the Preventive_index in the assay listed under Rattus norvegicus [1] is 41.6. In addition, the Activity with Rattus norvegicus [2] was determined as 21.8; in the assay on Rattus norvegicus [3] it was 29.6 mm.
For the molecule `COc1ccc(-c2cc(=O)c3c(OC)c4ccoc4cc3o2)cc1`, the Preventive_index in the assay listed under Rattus norvegicus [1] is 52.6. In addition, the Activity in the assay on Rattus norvegicus [2] was 19.7; in the assay on Rattus norvegicus [3] it was 24 mm.
Regarding `O=c1cc(-c2ccccc2)oc2cc3occc3c(O)c12`, the Preventive_index in the assay filed under Rattus norvegicus [1] is given as 24.3. Besides, the figures for the Activity with Rattus norvegicus [2] and with Rattus norvegicus [3] were 25.5 and 38.3 mm, respectively.
`COc1c2ccoc2c(CN2CCOCC2)c2oc(-c3cccnc3)cc(=O)c12` had a Preventive_index in the assay listed under Rattus norvegicus [1] of 19.5. Further, the Activity is 25 in the assay on Rattus norvegicus [2] and 40.8 mm with Rattus norvegicus [3].
The molecule `COc1c2ccoc2c(CN2CCN(C)CC2)c2oc(-c3cccnc3)cc(=O)c12` displayed a Preventive_index in the assay listed under Rattus norvegicus [1] of 41.5. Besides, the Activity in the assay with Rattus norvegicus [2] amounted to 23.7; in the assay on Rattus norvegicus [3] it was 29.7 mm.
For `O=c1cc(-c2ccc(Cl)cc2)oc2cc3occc3c(O)c12`, in that order: 33.9, 22.2 and 33.5 mm.
Turning to `O=c1cc(-c2ccc(Cl)cc2)oc2c(CN3CCOCC3)c3occc3c(O)c12`, in the assay filed under Rattus norvegicus [1], the Preventive_index stood at 16.1. Moreover, the Activity in the assay on Rattus norvegicus [2] was 28.5; in the assay on Rattus norvegicus [3], 42.5 mm.
The like results for `COc1c2ccoc2cc2oc(-c3cccnc3)c(CN(C)C)c(=O)c12` were, in that order, 38.8, 21.2 and 31 mm.
`COc1c2ccoc2c(CN2CCOCC2)c2oc(-c3ccccc3)cc(=O)c12`: the Preventive_index in the assay listed under Rattus norvegicus [1] stood at 21.4. The Activity is 27.8 with Rattus norvegicus [2] and 39.8 mm in the assay with Rattus norvegicus [3].
For `COc1c2ccoc2c(CN2CCOCC2)c2oc(-c3ccc(Cl)cc3)cc(=O)c12`, in that order: 26.6, 26 and 37.2 mm.
The like results for `O=c1cc(-c2ccccc2)oc2c(CN3CCOCC3)c3occc3c(O)c12` were, in that order, 26, 26.5 and 37.5 mm.
`COc1c2ccoc2cc2oc(-c3ccccc3)cc(=O)c12` [PINNATIN]: the Preventive_index in the assay filed under Rattus norvegicus [1] was found to be 31.3. Moreover, the Activity in the assay on Rattus norvegicus [2] amounted to 23.7; in the assay on Rattus norvegicus [3], 34.8 mm.
